Source: PubChem (The Scripps Research Institute Molecular Screening Center)
An excerpt weighted towards active compounds, which were near 4.3% of everything screened.
GalR3 antagonist: antagonists of human GalR3 | O60755 | HEK293 GalR3-CNG cAMP membrane potential fluorescence; galR3 body fused to GalR1 C-terminus | inhibition, % at 3 µM | 360,000 compounds, 0.44% hits | AID 651719;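 active means inhibition above the screen-wide average plus 3 SD, cut at about 13% in these data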;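 further: forskolin and galanin both at EC90 stimulate the cells; cAMP rise reported by CNG channel membrane potential dye signal; 0% = forskolin plus galanin with DMSO and 100% = forskolin alone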
Target sequence (O60755 1-299 limits assumed): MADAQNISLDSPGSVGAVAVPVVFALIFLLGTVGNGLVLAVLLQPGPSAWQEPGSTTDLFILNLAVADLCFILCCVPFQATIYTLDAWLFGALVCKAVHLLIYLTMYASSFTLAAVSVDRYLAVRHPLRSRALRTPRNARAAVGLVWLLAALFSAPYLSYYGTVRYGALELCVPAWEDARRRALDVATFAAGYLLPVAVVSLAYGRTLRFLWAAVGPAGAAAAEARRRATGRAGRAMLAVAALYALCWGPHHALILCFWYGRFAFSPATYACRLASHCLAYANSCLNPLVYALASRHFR
OX1R antag-1: antagonists of human orexin 1 receptor (OX1R). O43613. OX1R-expressing cells, FRET antagonist read-out. inhibition, % at 6.6 µM. 330,000 compounds, 1.8% hits; in the data active means inhibition mostly above about 38%, no sharp cut-off; inactive means mostly below about 40%;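 further: 0% = agonist challenge alone and 100% = reference antagonist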
CHO parental Ca: counter-screen: ATP calcium response change in parental CHO cells; parental CHO-K1, ATP-induced calcium, Fluo-8 fluorescence; inhibition, % at 5.6 µM; 330,000 compounds, 0.63% hits; AID 463079;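 active means inhibition above that plate's mean sample inhibition plus 3 SD, cut at about 26% in these data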;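 further: 0% = ATP-challenged DMSO wells and 100% = DMSO wells without ATP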
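Test system: untransfected parental CHO cell line; also added: ATP stimulus; dosing: 5.6 µM, single dose; signal: calcium-sensitive Fluo-8 fluorescence; measure: percent inhibition of ATP-evoked calcium rise, normalized to controls; benchmarks: low control ATP plus DMSO, high control DMSO only; replication: one well per compound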
TAAR1 agonist: human TAAR1 agonism | CHO RD-HGA16 TAAR1, Fluo-8 calcium fluorescence; vehicle wells 0%, saturating PEA agonist 100% | activation, % at 3 µM | 360,000 compounds, 0.99% hits | Q96RJ0;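 active means activation above the mean activation of all test compounds in the run plus 3 SD, cut at about 38% in these data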
Target sequence (Q96RJ0 whole entry, looked up): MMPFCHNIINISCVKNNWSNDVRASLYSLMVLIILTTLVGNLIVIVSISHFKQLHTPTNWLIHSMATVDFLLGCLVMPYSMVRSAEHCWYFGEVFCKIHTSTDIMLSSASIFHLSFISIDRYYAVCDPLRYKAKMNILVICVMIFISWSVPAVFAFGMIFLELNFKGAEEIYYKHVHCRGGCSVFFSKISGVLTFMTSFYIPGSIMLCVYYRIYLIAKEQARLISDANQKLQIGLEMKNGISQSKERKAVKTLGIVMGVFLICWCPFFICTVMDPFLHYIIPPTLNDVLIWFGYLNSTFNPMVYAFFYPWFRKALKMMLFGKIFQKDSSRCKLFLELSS
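test system = CHO RD-HGA16 cells carrying human TAAR1 plus Gα16 | schedule = 17-24 h seeding, 75 min 37 °C dye, 30 min RT | compound dosing = 3 µM single concentration | control set = DMSO and PEA EC100 | replicates = n 1 | signal = Fluo-8 fluorescence, 5 s baseline then 140 s kinetic read | measure = percent activation vs PEA EC100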
OX1R antag-2: antagonists of human orexin 1 receptor; CHO/OX1R cells, Fluo-8 calcium fluorescence, orexin A; inhibition, % at 5 µM; 330,000 compounds, 0.43% hits;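 active means inhibition above its plate's threshold, mean inhibition of all tested compounds on the plate plus 3 SD, cut at about 37% in these data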;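 further: 0% = orexin A challenge wells and 100% = SB-334867-A antagonist wells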
TAAR1 antag: human TAAR1 antagonism. Q96RJ0. 360,000 compounds, 1.5% hits. inhibition, % at 3 µM. CHO RD-HGA16 TAAR1, Fluo-8 calcium fluorescence, antagonist. AID 624466;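 active means inhibition above a per-plate cutoff, the mean inhibition of test compounds on that plate plus 3 SD, cut at about 49% in these data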;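 further: 0% = DMSO plus EC80 beta-PEA response and 100% = DMSO alone without agonist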
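Test system – hTAAR1-expressing CHO RD-HGA16 cells, Gα16-coupled · Also added – β-PEA at EC80 concentration, post-compound challenge · Compound – 3 µM, single point · Incubation – dye loading 75 min at 37 °C, then 30 min room temperature · Measured by – Fluo-8 intracellular calcium dye fluorescence, real-time kinetic reads · Benchmarks – vehicle and agonist controls · Replicates – singlicate, one well per test compound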
OX1R HTRF confirm: OX1R (human) antagonism, HTRF confirmed. shares compounds with OX1R antag-1. OX1R-expressing cells, HTRF antagonist assay. inhibition, % at 6.6 µM. 1,800 compounds, 49% hits. AID 492964; in the data active means inhibition above about 55%;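 further: CHO cells expressing OX1R stimulated with orexin A at about EC80; 0% = agonist challenge alone and 100% = reference antagonist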
CHO-K1 HTRF cnt: signal in parental CHO-K1 cells, OX1R antagonist counter-screen | shares compounds with OX1R antag-1 | HTRF counterscreen | inhibition, % at 6.6 µM | 1,800 compounds, 48% hits; in the data active means inhibition above about 17%;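 further: 0% = agonist challenge with vehicle and 100% = vehicle alone without agonist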
* marks the source's active call; other numbers are inactive results; nt = no result given.

SMILES	GalR3 antagonist	OX1R antag-1	CHO parental Ca	TAAR1 agonist	OX1R antag-2	TAAR1 antag	OX1R HTRF confirm	CHO-K1 HTRF cnt
O=C(NNC(=O)c1ccccc1F)c1ccc(S(=O)(=O)N2CCCCC2)cc1	-6.8	1.9	-17.1	2.7	-14.3	3.6	nt	nt
Cc1cc2c(c(=O)o1)[C@@]1(C(=O)N(C)c3ccccc31)C1=C(CC(C)(C)OC1=O)O2	-6.4	nt	nt	0.9	nt	-12.0	nt	nt
O=C(NCCc1ccccc1)C(c1ccccc1)N(C(=O)c1csnn1)C1CC1 (stereo not drawn)	-7.3	17.6	-13.6	1.9	-27.9	10.1	nt	nt
Cn1c(=O)c2nc(Cl)c(-c3ccccc3)nc2n(C)c1=O	11.3	86.7*	-5.4	-1.0	-15.9	9.8	52.4	80.5*
Cc1ncsc1CCOC(=O)c1ccc([N+](=O)[O-])cc1	-0.9	81.9*	-5.7	11.4	-18.9	4.8	28.7	33.7*
COc1cc(-c2nccc3cc4c(cc23)OCO4)cc(OC)c1OC	-6.1	nt	nt	7.9	nt	-4.8	nt	nt
O=C(CNC(=O)c1ccco1)N=Nc1c(O)n(CCc2ccccc2)c2ccccc12	-0.2	25.2	-17.5	-0.3	-23.0	-13.9	nt	nt
CN(C)CCOC(=O)c1ccc2c(c1)S(=O)(=O)c1ccccc1C2=O	-3.5	107.6*	-5.5	0.9	0.2	-24.3	53.1	57.6*
Cc1ccc(C(=O)/C=C2\NCC(C)NC2=O)cc1 (stereo not drawn)	-2.4	77.9*	-14.0	7.0	-16.7	6.9	39.8	18.1*
O=C(CS(=O)c1ccc(C(F)(F)F)cc1[N+](=O)[O-])Oc1ccccc1 (stereo not drawn)	5.5	86.3*	-13.9	4.4	-7.0	3.0	46.6	12.7
CCOC(=O)CC1ON(C)C(=O)N1c1ccc([N+](=O)[O-])cc1 (stereo not drawn)	0.9	101.4*	-2.9	7.4	-10.7	-25.9	26.4	16.7
CC(C)N(Cc1nc(-c2ccccc2)no1)C(=O)Cc1ccccc1	nt	78.2*	-14.5	-1.8	9.6	-4.2	51.9	-14.9
CN1C2=CC=CC=CC2=[N+](C)C12C=CC(=[N+]([O-])[O-])C=C2[N+](=O)[O-] (stereo not drawn)	-5.1	143.8*	-8.8	1.6	-12.8	-7.6	67.8*	89.7*
CC(C)N(C(=O)Nc1ccc2nsnc2c1)C(C)C	-7.3	142.9*	-14.9	1.2	-15.5	-22.8	31.2	30.5*
O=C(CSc1ccccc1F)NNC(=O)c1cncc(Br)c1	-3.4	4.3	-9.9	7.7	-10.4	1.1	nt	nt
COc1ccc2nc(COC(=O)c3ccco3)c(C(C)=O)[n+]([O-])c2c1	-4.6	125.5*	-27.6	11.1	-5.7	-8.7	31.8	34.9*
CC(C)(C)Cc1c(-c2ccc(Cl)cc2)nc2c(Cl)cc(C(F)(F)F)cn12	0.5	nt	nt	2.0	nt	-39.5	nt	nt
COC(=O)c1cc2c(c3c4cc(OC)ccc4n(S(=O)(=O)c4ccc(OC)cc4)c13)C(=O)N(Cc1ccccc1OC)C2	-6.9	nt	nt	-0.6	nt	-21.1	nt	nt
O=C(NCC(c1ccco1)N1CCCCC1)c1ccc(NS(=O)(=O)c2ccc(F)cc2)cc1 (stereo not drawn)	-1.8	10.6	-10.2	2.1	-9.9	-3.2	nt	nt
Cc1cccc(C)c1N1C(=O)c2ccccc2NC(=O)C1C(=O)NCCc1ccccc1 (stereo not drawn)	-7.0	nt	nt	1.1	nt	-13.1	nt	nt
Cc1ccccc1NC(=O)CCNS(=O)(=O)c1cccc2nsnc12	-5.6	78.5*	-2.7	-0.8	-13.7	4.2	24.5	38.2*
CCC1C/C(=C\c2cc(OC)c(OC)cc2OC)C(=O)/C(=C/c2cc(OC)c(OC)cc2OC)C1 (stereo not drawn)	nt	8.8	-2.8	nt	-7.5	nt	nt	nt
O=C(Nc1ccccc1)Nc1ccc(Cl)c([N+](=O)[O-])c1	-2.0	32.9	10.0	32.9	5.2	-5.7	nt	nt
Cc1noc(C)c1CCC(=O)N1CCCC(CCC(=O)NCc2ccc(F)c(F)c2)C1 (stereo not drawn)	-4.2	9.1	-10.6	0.9	-18.5	1.6	nt	nt
CC(C)(C)c1ccc(C#C[C@@H]2C=C[C@@H](O)[C@@H](CO)O2)cc1	-2.9	nt	nt	13.1	nt	-26.5	nt	nt
SMILES	GalR3 antagonist	OX1R antag-1	CHO parental Ca	TAAR1 agonist	OX1R antag-2	TAAR1 antag	OX1R HTRF confirm	CHO-K1 HTRF cnt
C=CCn1cc(/C=C/c2cc[n+](C)cc2)c2ccccc21	-10.3	86.6*	-0.1	1.0	8.0	11.7	32.9	32.9*
C/C(=N\NC(=O)c1ccc(O)cc1)c1ccc(N2CCOCC2)cc1	-3.2	19.3	-11.8	2.5	-5.3	18.6	nt	nt
O=C(N/N=C/c1cc(Cl)c(O)c(Cl)c1)c1cc2c(ccc3ccccc32)o1	-3.1	92.2*	14.4	0.6	9.1	47.2	54.2	14.1
O=S1(=O)CC(N2CCN(CCO)CC2)CN1Cc1cn(Cc2ccccc2)nn1 (stereo not drawn)	-3.2	nt	nt	3.5	nt	-4.0	nt	nt
O=C(NCc1ccco1)c1cc2cc3ccc(Cl)cc3nc2o1	-1.1	32.0	29.2	2.5	0.0	-1.2	nt	nt
COc1ccc(NC(=O)c2cccnc2)c([N+](=O)[O-])c1	-9.2	123.4*	-0.9	3.8	4.6	-21.4	32.1	15.5
Cc1ccsc1C(=O)OCC(=O)Nc1nnc(-c2ccccc2)o1	-1.4	78.2*	-19.1	-0.3	-11.5	0.1	37.6	-6.8
O=C(C(=O)N1CCN(S(=O)(=O)c2ccc(OC(F)(F)F)cc2)CC1)c1cccc(C(F)(F)F)c1	-5.8	nt	nt	-2.2	nt	-8.3	nt	nt
O=[N+]([O-])c1ccc(N2CCCCC2)s1	-5.5	100.7*	-12.6	-0.6	-4.4	-16.6	38.5	70.2*
C/C(=N\Nc1nnc2c3ccccc3n(C)c2n1)c1ccc(C)o1	2.6	93.2*	-13.3	8.0	0.2	2.5	96.5*	17.3*
Nc1ncnc2c1ncn2[C@@H]1O[C@H](CNCC(O)CO)[C@@H](O)[C@H]1O (stereo partly drawn)	-1.0	6.6	-22.6	0.2	10.3	-12.2	nt	nt
CC(=O)Nc1ccc2c(c1)Cc1c(F)cccc1-2	-5.2	nt	nt	0.3	nt	-12.7	nt	nt
CCN1C(=O)[C@@H]2[C@@H](c3ccc(-c4ccc(F)cc4)c(OC)c3)N3CCCC[C@@]3(C(=O)OC)[C@@H]2C1=O	-4.8	82.1*	-40.8	14.7	-6.0	9.6	41.8	-3.5
Cc1ccc(S(=O)(=O)N2CCN(C(=O)c3c(C)nn(-c4ccccc4)c3Cl)CC2)cc1	-11.2	7.5	-13.5	6.2	-22.9	35.6	nt	nt
Cc1ccc(CCNC(=O)CCCn2nc(C)c3c(C)n(-c4ccc(C)cc4)nc3c2=O)cc1	4.0	6.9	-25.7	-3.3	-34.2	-37.5	nt	nt
